Reference: ChEMBL document CHEMBL1121819, “Potential anticonvulsants. 1. 5-Benzylhydantoins” (J Med Chem, 1981)
Active and inactive are the calls of the source.

Tested on: Mus musculus
Assay: Loss of righting reflex was measured in the mice when administered intraperitoneally
Format: functional
Details: ip

Going from `O=C1NC(=O)C(Cc2cccc(C(F)(F)F)c2)N1` (centres undefined) to `O=C1NC(=O)C(c2ccccc2)(c2ccccc2)N1` [PHENYTOIN], the ED50 falls from 160 mg/kg to 82 mg/kg (2-fold).

Tested on: Mus musculus
Assay: Neurological deficit (Loss of coordination) was measured in the mice using rotarod test when administered intraperitoneally
Format: functional
Details: ip
In short: (§1)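 Mice dosed ip, then placed on rotarod turning at 11 rpm; failure to stay on for at least 1 min scored as loss of coordination. ED50 in mg/kg.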

Going from `O=C1NC(=O)C(Cc2cccc(C(F)(F)F)c2)N1` (centres undefined) to `CCCC(CCC)C(=O)O` [VALPROIC ACID], the ED50 rises from 65 mg/kg to 415 mg/kg (6.4-fold).

Tested on: Rattus norvegicus
Assay: Anticonvulsant activity measured to prevent maximal electroshock seizure in rats when administered intraperitoneally
Format: functional
Details: ip
In short: (§2)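 Male Sprague–Dawley rats (160–300 g) given compound ip as suspension in 0.5% methylcellulose (10 mL/kg), 30 min before electroshock; 150 mA via corneal electrodes for 0.2 s. Protection = abolition of hind-limb tonic extensor component. ED50 in mg/kg.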

`COc1ccc(OC)c(CC2NC(=O)NC2=O)c1` (centres undefined) and `COc1ccc(CC2NC(=O)NC2=O)cc1OC` (centres undefined) cannot be ordered by ED50: greater than 50 mg/kg for the first, greater than 50 mg/kg for the second.

`COc1ccc(OC)c(/C=C2/NC(=O)NC2=O)c1` and `COc1ccc(/C=C2/NC(=O)NC2=O)cc1OC` cannot be ordered by ED50: greater than 50 mg/kg for the first, greater than 200 mg/kg for the second.

`COc1ccc(OC)c(CC2(C)NC(=O)NC2=O)c1` (centres undefined) and `COc1ccc(CC2(C)NC(=O)NC2=O)c(OC)c1` (centres undefined) cannot be ordered by ED50: greater than 50 mg/kg for the first, greater than 50 mg/kg for the second.

First: O=C1NC(=O)/C(=C\c2cccc(Cl)c2)N1
Second: O=C1NC(=O)/C(=C\c2cccc(Br)c2)N1
The ED50 of the first is lower: roughly 50 mg/kg for the first, greater than 50 mg/kg for the second.

Compared with `CC1(Cc2cccc(C(F)(F)F)c2)NC(=O)NC1=O` (centres undefined), `O=C1NC(=O)C(Cc2cccc(C(F)(F)F)c2)N1` (centres undefined) is lower in ED50: greater than 50 mg/kg for the first, 23 mg/kg for the second.

`CN1C(=O)NC(Cc2cccc(C(F)(F)F)c2)C1=O` (centres undefined) and `O=C1NC(Cc2cccc(C(F)(F)F)c2)C(=O)N1CCBr` (centres undefined) cannot be ordered by ED50: greater than 50 mg/kg for the first, greater than 50 mg/kg for the second.

First: CN1C(=O)NC(Cc2cccc(Br)c2)C1=O (centres undefined)
Second: O=C1NC(=O)C(Cc2cccc(Br)c2)N1 (centres undefined)
The ED50 of the first is lower: 30 mg/kg for the first, greater than 50 mg/kg for the second.

`CC1(Cc2ccc3ccccc3c2)NC(=O)NC1=O` (centres undefined) and `COc1ccc(CC2(C)NC(=O)NC2=O)cc1OC` (centres undefined) cannot be ordered by ED50: greater than 50 mg/kg for the first, greater than 50 mg/kg for the second.

First: O=C1NC(=O)C(c2ccccc2)(c2cccc(C(F)(F)F)c2)N1 (centres undefined)
Second: O=C1NC(=O)C(c2ccccc2)(c2ccccc2)N1 [PHENYTOIN]
The ED50 of the first is higher: greater than 50 mg/kg for the first, 9.6 mg/kg for the second.

Compared with `CCOC(=O)CN1C(=O)NC(Cc2cccc(C(F)(F)F)c2)C1=O` (centres undefined), `O=C1NC(Cc2cccc(C(F)(F)F)c2)C(=O)N1CCO` (centres undefined) is lower in ED50: greater than 50 mg/kg for the first, 45 mg/kg for the second.

Compared with `O=C1NC(=O)/C(=C\c2cccc(C(F)(F)F)c2)N1`, `N#CCCN1C(=O)NC(Cc2cccc(C(F)(F)F)c2)C1=O` (centres undefined) is higher in ED50: roughly 50 mg/kg for the first, greater than 50 mg/kg for the second.

`O=C1NC(=O)C(Cc2cccc(Cl)c2)N1` (centres undefined) showed an ED50 greater than 50 mg/kg.

Tested on: Mus musculus
Assay: Neurological deficit was measured in the mice using rotarod test when administered intraperitoneally
Format: functional
Details: ip
In short: as §1

With `O=C1NC(=O)C(c2ccccc2)(c2ccccc2)N1` [PHENYTOIN] the ED50 was 135 mg/kg.

Tested on: Rattus norvegicus
Assay: (§3) Anticonvulsant activity was measured by the ability to prevent intraperitoneally
Format: functional
Details: not given
In short: (§4)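 Pentylenetetrazole (90 mg/kg ip) given after ip pretreatment with test agent as suspension in 0.5% methylcellulose; controls received diluent. Animals observed 15 min; protection = absence of clonic seizures. ED50 in mg/kg.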

`O=C1NC(=O)C(Cc2cccc(C(F)(F)F)c2)N1` (centres undefined) showed an ED50 of roughly 100 mg/kg.

Same assay, conditions: ip

`COc1ccc(OC)c(/C=C2/NC(=O)NC2=O)c1` and `COc1ccc(/C=C2/NC(=O)NC2=O)cc1OC` cannot be ordered by ED50: greater than 200 mg/kg for the first, greater than 50 mg/kg for the second.

`O=C1NC(=O)/C(=C\c2cccc(Cl)c2)N1` and `O=C1NC(=O)/C(=C\c2cccc(Br)c2)N1` cannot be ordered by ED50: greater than 200 mg/kg for the first, greater than 200 mg/kg for the second.

First: CN1C(=O)NC(Cc2cccc(C(F)(F)F)c2)C1=O (centres undefined)
Second: O=C1NC(Cc2cccc(C(F)(F)F)c2)C(=O)N1CCO (centres undefined)
The ED50 of the first is higher: greater than 100 mg/kg for the first, 100 mg/kg for the second.

Going from `CN1C(=O)NC(Cc2cccc(Br)c2)C1=O` (centres undefined) to `O=C1NC(=O)C(Cc2cccc(Br)c2)N1` (centres undefined), the ED50 rises from roughly 100 mg/kg to greater than 200 mg/kg.

`COc1ccc(CC2(C)NC(=O)NC2=O)cc1OC` (centres undefined) and `COc1ccc(CC2NC(=O)NC2=O)cc1OC` (centres undefined) cannot be ordered by ED50: greater than 200 mg/kg for the first, greater than 200 mg/kg for the second.

`O=C1NC(=O)C(c2ccccc2)(c2cccc(C(F)(F)F)c2)N1` (centres undefined) and `O=C1NC(=O)/C(=C\c2cccc(C(F)(F)F)c2)N1` cannot be ordered by ED50: greater than 200 mg/kg for the first, greater than 200 mg/kg for the second.

`CCOC(=O)CN1C(=O)NC(Cc2cccc(C(F)(F)F)c2)C1=O` (centres undefined) and `O=C1NC(=O)C(Cc2cccc(Cl)c2)N1` (centres undefined) cannot be ordered by ED50: greater than 100 mg/kg for the first, roughly 150 mg/kg for the second.

With `CCCC(CCC)C(=O)O` [VALPROIC ACID] the ED50 was greater than 500 mg/kg.

Tested on: Mus musculus
Assay: as §3
Format: functional
Details: ip
In short: as §4

With `O=C1NC(=O)C(Cc2cccc(C(F)(F)F)c2)N1` (centres undefined) the ED50 was 17.5 mg/kg.

Tested on: Mus musculus
Assay: Anticonvulsant activity was measured by the ability to prevent maximal electroshock seizure in mice when administered intraperitoneally
Format: functional
Details: ip
In short: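 Male ICR (Blue Spruce) mice, 19–22 g, dosed ip as suspension in 0.5% methylcellulose (10 mL/kg) 30 min prior to corneal electroshock, 50 mA for 0.2 s. Mice scored protected if hind-limb extensor phase was blocked; ED50 in mg/kg.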

First: O=C1NC(=O)C(Cc2cccc(C(F)(F)F)c2)N1 (centres undefined)
Second: O=C1NC(=O)C(c2ccccc2)(c2ccccc2)N1 [PHENYTOIN]
The ED50 of the first is 8.2-fold higher: 70 mg/kg for the first, 8.5 mg/kg for the second.

Compound `CCCC(CCC)C(=O)O` [VALPROIC ACID] has an ED50 of 260 mg/kg.

Tested on: Mus musculus
Assay: Tolerance was tested in maximal electroshock seizures test in mice when administered intraperitoneally; Yes
Format: functional, organism-based
Details: not given

With `O=C1NC(=O)C(c2ccccc2)(c2ccccc2)N1` [PHENYTOIN] the Tolerance was “Active”.

Tested on: Rattus norvegicus
Assay: Anticonvulsant activity was measured by the ability to prevent maximal electroshock seizure in rat when administered intraperitoneally
Format: functional
Details: ip
In short: as §2

Work on `CCCC(CCC)C(=O)O` [VALPROIC ACID] yielded an ED50 of 94.8 mg/kg.

Tested on: Rattus norvegicus
Assay: Anticonvulsant activity was measured by the ability to prevent intraperitoneally; Inactive
Format: functional, organism-based
Details: not given
In short: as §4

For `O=C1NC(=O)C(c2ccccc2)(c2ccccc2)N1` [PHENYTOIN], the ED50 was “inactive”.

Tested on: not listed separately
Assay: (§5) Acute toxicity of was measured in rat by ip administration when administered intraperitoneally
Format: organism-based
Details: in vivo

For `CCCC(CCC)C(=O)O` [VALPROIC ACID], the LD50 was 838 mg/kg.

Species: Rattus norvegicus
Assay: Peak time of anticonvulsant activity against MES was determined; 4-6
Format: functional
Details: not given
In short: (§6)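 Separate groups of rats dosed ip at approximate ED84 and challenged by maximal electroshock (150 mA, 0.2 s, corneal electrodes) at 0.5, 1, 2, 3 or >6 h after dosing; protection = hind-limb extensor blocked. Time of peak activity/duration in h.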

With `O=C1NC(=O)C(c2ccccc2)(c2ccccc2)N1` [PHENYTOIN] the Duration of action was 4 h.

Species: Rattus norvegicus
Assay: Peak time of anticonvulsant activity against MES was determined
Format: functional
Details: not given
In short: as §6

`CCCC(CCC)C(=O)O` [VALPROIC ACID] showed a Duration of action of roughly 5 h.

Tested on: not listed separately
Assay: Acute toxicity measured in mice when administered intraperitoneally
Format: organism-based
Details: mus sp., in vivo, ip

`COc1ccc(OC)c(/C=C2/NC(=O)NC2=O)c1` and `COc1ccc(/C=C2/NC(=O)NC2=O)cc1OC` cannot be ordered by LD50: greater than 500 mg/kg for the first, greater than 500 mg/kg for the second.

`COc1ccc(OC)c(CC2(C)NC(=O)NC2=O)c1` (centres undefined) and `COc1ccc(CC2(C)NC(=O)NC2=O)c(OC)c1` (centres undefined) cannot be ordered by LD50: greater than 800 mg/kg for the first, greater than 600 mg/kg for the second.

`CN1C(=O)NC(Cc2cccc(C(F)(F)F)c2)C1=O` (centres undefined) and `CN1C(=O)NC(Cc2cccc(Br)c2)C1=O` (centres undefined) are within 1.5-fold of each other in LD50: 350 mg/kg for the first, 500 mg/kg for the second.

`O=C1NC(=O)C(Cc2cccc(C(F)(F)F)c2)N1` (centres undefined) and `CCOC(=O)CN1C(=O)NC(Cc2cccc(C(F)(F)F)c2)C1=O` (centres undefined) are within 1.5-fold of each other in LD50: 350 mg/kg for the first, 500 mg/kg for the second.

`COc1ccc(CC2(C)NC(=O)NC2=O)cc1OC` (centres undefined) and `O=C1NC(=O)/C(=C\c2cccc(Br)c2)N1` cannot be ordered by LD50: greater than 500 mg/kg for the first, greater than 500 mg/kg for the second.

Going from `O=C1NC(=O)C(c2ccccc2)(c2cccc(C(F)(F)F)c2)N1` (centres undefined) to `O=C1NC(=O)C(c2ccccc2)(c2ccccc2)N1` [PHENYTOIN], the LD50 falls from greater than 100 mg/kg to 100 mg/kg.

In the case of `O=C1NC(=O)/C(=C\c2cccc(C(F)(F)F)c2)N1`, the LD50 is reported as 350 mg/kg.

Tested on: Rattus norvegicus
Assay: Acute toxicity of was measured in rat by po administration when administered intraperitoneally
Format: organism-based
Details: in vivo

Work on `CCCC(CCC)C(=O)O` [VALPROIC ACID] yielded an LD50 of 1530 mg/kg.

Tested on: Rattus norvegicus
Assay: Peak time of anticonvulsant activity against MES was determined ip
Format: functional
Details: not given
In short: as §6

In the case of `O=C1NC(=O)C(Cc2cccc(C(F)(F)F)c2)N1` (centres undefined), the Duration of action is reported as 4 h.

Tested on: not listed separately
Assay: as §5
Format: organism-based
Details: in vivo

With `CCCC(CCC)C(=O)O` [VALPROIC ACID] the LD50 was 1040 mg/kg.

Tested on: not listed separately
Assay: Acute toxicity of was measured in rat by po administration of the compound
Format: organism-based
Details: in vivo

For `O=C1NC(=O)C(c2ccccc2)(c2ccccc2)N1` [PHENYTOIN], the LD50 was greater than 1000 mg/kg.

Tested on: Mus musculus
Assay: Anticonvulsant activity was measured by the ability to prevent matrazol induced threshold clonic seizures in mice when administered intraperitoneally
Format: functional
Details: ip
In short: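 Mice were pretreated intraperitoneally 30 min before pentylenetetrazole (90 mg/kg ip). Compounds were given as a 0.5% methylcellulose suspension at 10 mL/kg; controls received diluent. Animals were watched for 15 min and counted protected if clonic seizures were prevented. The ED50 is the dose protecting half the animals.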

`O=C1NC(=O)C(c2ccccc2)(c2ccccc2)N1` [PHENYTOIN] showed an ED50 of 50 mg/kg.

Tested on: not listed separately
Assay: Acute toxicity of was measured in rat by ip administration of the compound
Format: organism-based
Details: in vivo

`O=C1NC(=O)C(Cc2cccc(C(F)(F)F)c2)N1` (centres undefined) and `O=C1NC(=O)C(c2ccccc2)(c2ccccc2)N1` [PHENYTOIN] are within 1.5-fold of each other in LD50: 410 mg/kg for the first, 280 mg/kg for the second.
